This is an account of results in ChEMBL document CHEMBL1140666, “Synthesis and evaluation of alpha,beta-unsaturated alpha-aryl-substituted fosmidomycin analogues as DXR inhibitors” (Bioorg Med Chem Lett, 2007).

The nature of the assay: Inhibition of Escherichia coli DXR. In short, it runs like this:
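Recombinant E. coli DXR was used. Conversion of substrate DOXP to MEP was followed through the reaction's NADPH dependence, and IC50 was derived from this.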

For the molecule `O=CN(O)CCC(c1ccc(Cl)c(Cl)c1)P(=O)(O)O` (configuration not stated), the IC50 stood at 0.059 µM.

`CC(=O)N(O)C/C=C(/c1ccccc1)P(=O)(O)O` yielded an IC50 of more than 30 µM.

Regarding `CC(=O)N(O)C/C=C(/c1cccc([N+](=O)[O-])c1)P(=O)(O)O`, the IC50 was more than 30 µM.

Consider `CC(=O)N(O)C/C=C(/c1ccc([N+](=O)[O-])cc1)P(=O)(O)O`, for which the IC50 is 34 µM.

Turning to `CC(=O)N(O)C/C=C(/c1ccsc1)P(=O)(O)O`, the IC50 is more than 30 µM.

For the molecule `CC(=O)N(O)C/C=C(\c1ccccc1)P(=O)(O)O`, the IC50 stood at 5.7 µM.

`CC(=O)N(O)C/C=C(\c1ccc(C#N)cc1)P(=O)(O)O` came in with an IC50 of 16 µM.

Take `CC(=O)N(O)C/C=C(\Br)P(=O)(O)O`: the midpoint of inhibition, the IC50, lay at 0.45 µM.

On to `CC(=O)N(O)C/C=C(\c1ccc(Cl)c(Cl)c1)P(=O)(O)O`, for which it took 5.5 µM to reach half-maximal inhibition (IC50).

For `CC(=O)N(O)C/C=C(/c1cccs1)P(=O)(O)O`, inhibition was half-maximal at 42 µM (IC50).

Turning to `O=CN(O)CCCP(=O)(O)O` [FOSMIDOMYCIN], the IC50 was determined as 0.034 µM.

Regarding `CC(=O)N(O)CCCP(=O)(O)O` [FR-900098], 0.032 µM corresponded to half-maximal inhibition (IC50).

For orientation: IC50 means the concentration that inhibits the measured activity by half. High values mean a need for much substance, low ones inhibition by little substance.
